Reference: ChEMBL document CHEMBL5303300, “EUbOPEN Chemogenomics Library - Multiplex” (2023)
Where “and” joins values, the source holds several entries; their conditions need not be identical. Equal entries are not always repeated.

Tests used:
Type in all cases: toxicity, cell-based
Fibroblast = assay: Multiplex assay against human fibroblast; details: number of replicates 2
Outline: (§1)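 At seeding, live cells were stained with Hoechst33342, BioTracker Green Microtubule Cytoskeleton Dye, MitoTracker Red and Annexin V Alexa Fluor 680. After compound addition they were imaged on a CQ1 microscope at 37°C and 5% CO2, and CellPathfinder machine-learning gating sorted them into Hoechst high-intensity objects or normal cells, with normal cells further split into healthy, pyknosed or fragmented nuclei and pyknosed cells into mitotic or apoptotic. Tubulin, mitochondrial-mass and membrane-permeability phenotypes are given as per cents of cells with healthy nuclei.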

U2OS = assay: Multiplex assay against U2OS; details: human, number of replicates 2; outline: as §1
HEK-293T = assay: Multiplex assay against HEK293T; details: human, number of replicates 2; outline: as §1
[1] = 12 h, 1 µM, compound concentration 1 uM
[2] = 12 h, 10 µM, compound concentration 10 uM
[3] = 24 h, 1 µM, compound concentration 1 uM
[4] = 24 h, 10 µM, compound concentration 10 uM
[5] = 48 h, 1 µM, compound concentration 1 uM
[6] = 48 h, 10 µM, compound concentration 10 uM

## CC1=C(C)C(=O)C(C(C)(C)CC(=O)N(CCCCSC[C@H]2O[C@@H](n3cnc4c(N)ncnc43)[C@H](O)[C@@H]2O)Cc2cccc(-c3ccc(Cl)cc3)c2)=C(C)C1=O
Fibroblast; [1]
  Population Apoptotic (%): 43% and 35%
  Population Fragmented Nuclei (%): 13% and 7%
  Population Healthy Nuclei (%): 72% and 77%
  Population Hoechst High Intensity Objects (%): 0%
  Population Membrane Permeable-Phenotype (%): 1% and 6%
  Population Mitochondria Different-Phenotype (%): 0% and 1%
  Population Mitotic Cells (%): 56% and 64%
  Population Normal (%): 100%
  Population Pyknosed Nuclei (%): 14%
  Population Tubulin-Different-Phenotype (%): 34% and 18%
  Total Cell Count: 228 and 306
Fibroblast; [2]
  Population Apoptotic (%): 36% and 30%
  Population Fragmented Nuclei (%): 11% and 17%
  Population Healthy Nuclei (%): 76% and 62%
  Population Hoechst High Intensity Objects (%): 0% and 1%
  Population Membrane Permeable-Phenotype (%): 18% and 15%
  Population Mitochondria Different-Phenotype (%): 4% and 3%
  Population Mitotic Cells (%): 63% and 69%
  Population Normal (%): 100% and 99%
  Population Pyknosed Nuclei (%): 11% and 19%
  Population Tubulin-Different-Phenotype (%): 73% and 74%
  Total Cell Count: 186 and 201
Fibroblast; [3]
  Population Apoptotic (%): 57% and 51%
  Population Fragmented Nuclei (%): 8% and 9%
  Population Healthy Nuclei (%): 85% and 79%
  Population Hoechst High Intensity Objects (%): 0%
  Population Membrane Permeable-Phenotype (%): 5% and 2%
  Population Mitochondria Different-Phenotype (%): 2% and 1%
  Population Mitotic Cells (%): 42% and 48%
  Population Normal (%): 99% and 100%
  Population Pyknosed Nuclei (%): 5% and 11%
  Population Tubulin-Different-Phenotype (%): 24% and 12%
  Total Cell Count: 235 and 305
Fibroblast; [4]
  Population Apoptotic (%): 46% and 45%
  Population Fragmented Nuclei (%): 13% and 14%
  Population Healthy Nuclei (%): 78% and 68%
  Population Hoechst High Intensity Objects (%): 0%
  Population Membrane Permeable-Phenotype (%): 4% and 8%
  Population Mitochondria Different-Phenotype (%): 13% and 17%
  Population Mitotic Cells (%): 53% and 54%
  Population Normal (%): 100% and 99%
  Population Pyknosed Nuclei (%): 8% and 17%
  Population Tubulin-Different-Phenotype (%): 78% and 83%
  Total Cell Count: 182 and 183
Fibroblast; [5]
  Population Apoptotic (%): 50%
  Population Fragmented Nuclei (%): 12% and 13%
  Population Healthy Nuclei (%): 83% and 81%
  Population Hoechst High Intensity Objects (%): 0%
  Population Membrane Permeable-Phenotype (%): 3% and 1%
  Population Mitochondria Different-Phenotype (%): 0%
  Population Mitotic Cells (%): 50%
  Population Normal (%): 99%
  Population Pyknosed Nuclei (%): 3% and 5%
  Population Tubulin-Different-Phenotype (%): 13% and 5%
  Total Cell Count: 257 and 316
Fibroblast; [6]
  Population Apoptotic (%): 71% and 65%
  Population Fragmented Nuclei (%): 18% and 20%
  Population Healthy Nuclei (%): 74% and 69%
  Population Hoechst High Intensity Objects (%): 0%
  Population Membrane Permeable-Phenotype (%): 0% and 5%
  Population Mitochondria Different-Phenotype (%): 6% and 13%
  Population Mitotic Cells (%): 28% and 35%
  Population Normal (%): 100%
  Population Pyknosed Nuclei (%): 7% and 10%
  Population Tubulin-Different-Phenotype (%): 76% and 69%
  Total Cell Count: 197
U2OS; [1]
  Population Apoptotic (%): 33% and 50%
  Population Fragmented Nuclei (%): 4% and 7%
  Population Healthy Nuclei (%): 85% and 72%
  Population Hoechst High Intensity Objects (%): 0%
  Population Membrane Permeable-Phenotype (%): 5% and 6%
  Population Mitochondria Different-Phenotype (%): 4% and 0%
  Population Mitotic Cells (%): 66% and 50%
  Population Normal (%): 99% and 100%
  Population Pyknosed Nuclei (%): 10% and 20%
  Population Tubulin-Different-Phenotype (%): 57% and 34%
U2OS; [2]
  Population Apoptotic (%): 75% and 58%
  Population Fragmented Nuclei (%): 8% and 4%
  Population Healthy Nuclei (%): 69% and 79%
  Population Hoechst High Intensity Objects (%): 0%
  Population Membrane Permeable-Phenotype (%): 16% and 24%
  Population Mitochondria Different-Phenotype (%): 40% and 33%
  Population Mitotic Cells (%): 25% and 41%
  Population Normal (%): 100%
  Population Pyknosed Nuclei (%): 22% and 16%
  Population Tubulin-Different-Phenotype (%): 96% and 86%
U2OS; [3]
  Population Apoptotic (%): 53% and 77%
  Population Fragmented Nuclei (%): 2% and 6%
  Population Healthy Nuclei (%): 89% and 77%
  Population Hoechst High Intensity Objects (%): 0%
  Population Membrane Permeable-Phenotype (%): 3% and 4%
  Population Mitochondria Different-Phenotype (%): 4% and 6%
  Population Mitotic Cells (%): 46% and 22%
  Population Normal (%): 99% and 100%
  Population Pyknosed Nuclei (%): 7% and 15%
  Population Tubulin-Different-Phenotype (%): 66% and 42%
U2OS; [4]
  Population Apoptotic (%): 87% and 79%
  Population Healthy Nuclei (%): 53% and 70%
  Population Hoechst High Intensity Objects (%): 0%
  Population Membrane Permeable-Phenotype (%): 50% and 23%
  Population Mitochondria Different-Phenotype (%): 42% and 45%
  Population Mitotic Cells (%): 12% and 20%
  Population Normal (%): 100% and 99%
  Population Pyknosed Nuclei (%): 30% and 25%
  Population Tubulin-Different-Phenotype (%): 78% and 90%
U2OS; [5]
  Population Apoptotic (%): 100% and 39%
  Population Fragmented Nuclei (%): 9% and 3%
  Population Healthy Nuclei (%): 77% and 89%
  Population Hoechst High Intensity Objects (%): 0%
  Population Membrane Permeable-Phenotype (%): 4% and 1%
  Population Mitochondria Different-Phenotype (%): 7% and 0%
  Population Normal (%): 100%
  Population Pyknosed Nuclei (%): 12% and 7%
  Population Tubulin-Different-Phenotype (%): 56% and 79%
U2OS; [6]
  Population Apoptotic (%): 68% and 78%
  Population Healthy Nuclei (%): 32% and 66%
  Population Hoechst High Intensity Objects (%): 0%
  Population Membrane Permeable-Phenotype (%): 66% and 36%
  Population Mitochondria Different-Phenotype (%): 58% and 52%
  Population Mitotic Cells (%): 31% and 21%
  Population Normal (%): 100% and 99%
  Population Pyknosed Nuclei (%): 51% and 28%
  Population Tubulin-Different-Phenotype (%): 100% and 82%
HEK-293T; [1]
  Population Apoptotic (%): 40% and 44%
  Population Fragmented Nuclei (%): 4%
  Population Healthy Nuclei (%): 89% and 86%
  Population Hoechst High Intensity Objects (%): 6% and 7%
  Population Membrane Permeable-Phenotype (%): 4% and 3%
  Population Mitochondria Different-Phenotype (%): 10% and 11%
  Population Mitotic Cells (%): 59% and 55%
  Population Normal (%): 93% and 92%
  Population Pyknosed Nuclei (%): 6% and 8%
  Population Tubulin-Different-Phenotype (%): 71% and 70%
  Total Cell Count: 874 and 797
HEK-293T; [2]
  Population Apoptotic (%): 52% and 54%
  Population Fragmented Nuclei (%): 2%
  Population Healthy Nuclei (%): 82% and 81%
  Population Hoechst High Intensity Objects (%): 7%
  Population Membrane Permeable-Phenotype (%): 10% and 3%
  Population Mitochondria Different-Phenotype (%): 48% and 51%
  Population Mitotic Cells (%): 47% and 45%
  Population Normal (%): 92%
  Population Pyknosed Nuclei (%): 14% and 15%
  Population Tubulin-Different-Phenotype (%): 88% and 92%
  Total Cell Count: 506 and 434
HEK-293T; [3]
  Population Apoptotic (%): 21% and 25%
  Population Fragmented Nuclei (%): 8% and 6%
  Population Healthy Nuclei (%): 87%
  Population Hoechst High Intensity Objects (%): 8%
  Population Membrane Permeable-Phenotype (%): 6% and 3%
  Population Mitochondria Different-Phenotype (%): 2% and 5%
  Population Mitotic Cells (%): 78% and 74%
  Population Normal (%): 91%
  Population Pyknosed Nuclei (%): 4% and 6%
  Population Tubulin-Different-Phenotype (%): 50%
  Total Cell Count: 1418 and 1263
HEK-293T; [4]
  Population Apoptotic (%): 46% and 64%
  Population Fragmented Nuclei (%): 3%
  Population Healthy Nuclei (%): 81%
  Population Hoechst High Intensity Objects (%): 7% and 9%
  Population Membrane Permeable-Phenotype (%): 4% and 3%
  Population Mitochondria Different-Phenotype (%): 62% and 59%
  Population Mitotic Cells (%): 53% and 35%
  Population Normal (%): 92% and 90%
  Population Pyknosed Nuclei (%): 15% and 14%
  Population Tubulin-Different-Phenotype (%): 88% and 93%
  Total Cell Count: 524 and 473
HEK-293T; [5]
  Population Apoptotic (%): 10% and 13%
  Population Fragmented Nuclei (%): 24% and 15%
  Population Healthy Nuclei (%): 74% and 81%
  Population Hoechst High Intensity Objects (%): 10% and 9%
  Population Membrane Permeable-Phenotype (%): 6% and 5%
  Population Mitochondria Different-Phenotype (%): 0%
  Population Mitotic Cells (%): 89% and 86%
  Population Normal (%): 89% and 90%
  Population Pyknosed Nuclei (%): 1% and 2%
  Population Tubulin-Different-Phenotype (%): 25% and 28%
  Total Cell Count: 3744 and 2984
HEK-293T; [6]
  Population Apoptotic (%): 55% and 62%
  Population Fragmented Nuclei (%): 4% and 5%
  Population Healthy Nuclei (%): 87% and 88%
  Population Hoechst High Intensity Objects (%): 6% and 10%
  Population Membrane Permeable-Phenotype (%): 8% and 6%
  Population Mitochondria Different-Phenotype (%): 47%
  Population Mitotic Cells (%): 44% and 37%
  Population Normal (%): 93% and 89%
  Population Pyknosed Nuclei (%): 7% and 5%
  Population Tubulin-Different-Phenotype (%): 93% and 92%
  Total Cell Count: 622 and 637
